Laboratory results as given in PMC7675178 (Journal of medicinal chemistry, 2019).
Residues, ends and D or L forms follow the SMILES beside them. *: point of attachment. Cbz = O=C(OCc1ccccc1)*; Boc = CC(C)(C)OC(=O)*; OBn = c1ccc(CO*)cc1; OtBu = CC(C)(C)O*

Key:
[1] = test system: primary MM cells; assay: Cell viability of primary MM cells; format: cell-based, human; conditions: 48 h; for Cytotoxic effects in primary MM samples, Btz-resistant versus PI-naïve: 10 μM, nine samples, Figure 5B,C
Procedure, shortened: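 Bone-marrow aspirates from patients; CD138+ plasma cells isolated by positive bead selection, purity checked by flow cytometry. Donors were six Btz/Cfz-naïve and eight relapsed on Btz. Plated 20 000 cells/well in IMDM with 10% FBS. Exposed to test compound (50 nM or 10 μM) for 48 h. Percentage viable cells measured by CellTiter-Glo luminescence.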

[2] = test system: β1i subunit; conditions: cited from earlier work
[3] = test system: β5 subunit; conditions: cited from earlier work
[4] = test system: Cfz-resistant RPMI8226 cells; assay: Cell viability assay; format: cell-based, human
Procedure, shortened: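 Resistant RPMI8226 subline derived by stepwise Cfz exposure up to 80 nM over ~6 months, kept in 80 nM, then grown Cfz-free ~1 week before assay. Parental and resistant cells in RPMI1640/10% FBS, plated 10 000/well; compounds added 24 h after plating. MTS read after 72 h. IC50 by nonlinear regression; triplicates, or three independent experiments for the reference.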

[5] = test system: H727 cells; assay: Cell viability assay; format: cell-based
[6] = test system: proteasome chymotrypsin-like (CT-L, β5/β5i) activity; format: biochemical, human; conditions: RPMI8226 cell lysate, Figure 7
Procedure, shortened: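 RPMI 8226 lysate in 20 mM Tris-HCl, 0.5 mM EDTA, 0.035% SDS, pH 8.0, preincubated 1 h with a range of inhibitor concentrations. Suc-LLVY-AMC added at 100 μM final. AMC fluorescence (ex 360/em 460 nm) read each minute for 1 h. Initial slopes normalized to vehicle wells; IC50 from nonlinear regression.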

[7] = molecular target: β1i/LMP2 of human 20S immunoproteasome (Homo sapiens, UniProt P28065); assay: Enzyme kinetics assay, β1i/LMP2 activity of purified human 20S immunoproteasome; format: biochemical; conditions: 20S purified immunoproteasome, Figure 7
Procedure, shortened: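 Purified human 20S immunoproteasome in pH 8.0 Tris-HCl buffer (0.5 mM EDTA, 0.035% SDS), incubated 1 h with graded inhibitor concentrations. LMP2 activity measured with Ac-PAL-AMC (100 μM final) by AMC fluorescence (360/460 nm) every minute for 1 h. Linear-regression initial rates normalized to vehicle control; IC50 by nonlinear fit.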

[8] = in vivo; cited from earlier work
[9] = In vitro metabolic stability in rat liver homogenates; format: in vitro ADME; conditions: 1 μM, 5, 10 and 20 min, 37 °C, Figure 8B
Procedure, shortened: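 Livers from 8-week-old male Sprague-Dawley rats, PBS-washed and homogenized in five-fold volume PBS (pH 7.4) per gram. Homogenate prewarmed to 37 °C, spiked to 1 μM final, n = 3. Samples taken at 0, 5, 10 and 20 min, quenched in four-fold ice-cold acetonitrile with 0.5 μM chlorpropamide internal standard. Remaining drug quantified by LC-MS/MS (positive-ion SRM).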

[10] = 72-h IC50 values, H727 versus H23, Figure 3B

SMILES: CCCCCCC(=O)N[C@@H](C)C(=O)N[C@@H](CC(C)C)C(=O)[C@@]1(CO[Si](C)(C)C(C)(C)C)CO1 [UK101]
- Cytotoxic effects in primary MM samples, Btz-resistant versus PI-naïve [1]: similar
- Inhibition of β1i subunit, concentration range [2]: nanomolar concentration ranges
- Inhibition of β5 subunit (CT-L activity), concentration range [3]: micromolar concentration ranges

SMILES: CCCCCCC(=O)N[C@@H](CO)C(=O)N[C@@H](CC(C)C)C(=O)[C@@]1(COCOCCOC)CO1 [UK102]
- Cytotoxic effects in primary MM samples, Btz-resistant versus PI-naïve [1]: similar

SMILES: CC(C)(C)OC(=O)N[C@@H](CC(=O)OCc1ccccc1)C(=O)N[C@@H](CCCCNC(=O)OCc1ccccc1)C(=O)OC(C)(C)C [reversin 121] (Boc-Asp(OBn)-Lys(Cbz)-OtBu)
- Restoration of Cfz sensitivity by P-gp inhibitor ([4]; Cfz-resistant RPMI8226, Supporting Information S2): almost completely restored Cfz sensitivity

SMILES: CC(C)C[C@H](NC(=O)[C@H](Cc1ccccc1)NC(=O)c1cnccn1)B(O)O [Btz, bortezomib]
- Cytotoxicity in H727 cells compared with H23 cells ([5]; human, 72 h): comparable cytotoxicity in H727 and H23 cells

SMILES: CC(C)C[C@H](NC(=O)[C@H](CCc1ccccc1)NC(=O)CN1CCOCC1)C(=O)N[C@@H](Cc1ccccc1)C(=O)N[C@@H](CC(C)C)C(=O)[C@@]1(COS(C)(=O)=O)CO1 [Compound 12, ((S)-2-((4S,7S,10S,13S)-10-Benzyl-7-isobutyl-15-methyl-1-morpholino-2,5,8, 11-tetraoxo-4-phenethyl-3,6,9, 12-tetraazahexadecanecarbonyl)oxiran-2-yl)methylmethane-sulfonate]
- Potency against H727 cells compared with Cfz ([5]; Cfz-resistant H727 cells, Figure 7): less potent than Cfz
- IC50 against CT-L (β5/β5i) activity compared with Cfz [6]: IC50 values similar to that of Cfz
- IC50 against β1i activity compared with Cfz [7]: IC50 values similar to that of Cfz

SMILES: CCCCCCC(=O)N[C@@H](C)C(=O)N[C@@H](CC(C)C)C(=O)[C@@]1(CO)CO1 [Compound 5, N-((S)-1-((S)-1-((R)-2-(Hydroxymethyl)oxiran-2-yl)-4-methyl-1-oxopentan-2-ylamino)-1-oxopropan-2-yl)heptanamide]
- Cytotoxic activity in cancer cell lines relative to UK101 ([5]; H23, H727 and Cfz-resistant RPMI8226 cells, MTS, Figure 6B): considerably improved the cytotoxic activity

SMILES: CC(C)C[C@H](NC(=O)[C@H](CCc1ccccc1)NC(=O)CN1CCOCC1)C(=O)N[C@@H](Cc1ccccc1)C(=O)N[C@@H](CC(C)C)C(=O)[C@@]1(C)CO1 [Cfz, carfilzomib]
- Increase in IC50 values in Cfz-resistant RPMI8226 cells ([4]; versus parental RPMI8226, 72 h MTS, Figure 4A): greater than 35 fold
- Sensitivity of primary MM samples, Btz-relapsed versus PI-naïve patients ([1]; 50 nM, 14 donors, Figure 5A): tended to be less responsive to Cfz
- Plasma half-lives [8]: less than 1 h

SMILES: CC(C)C[C@H](NC(=O)[C@H](CCc1ccccc1)NC(=O)CN1CCOCC1)C(=O)N[C@@H](Cc1ccccc1)C(=O)N[C@@H](CC(C)C)C(=O)[C@@]1(CO)CO1 [Compound 9, (S)-N-((S)-1-((S)-1-((R)-2-(Hydroxymethyl)oxiran-2-yl)-4-methyl-1-oxopentan-2-ylamino)-1-oxo-3-phenylpropan-2-yl)-4-methyl-2-((S)-2-(2-morpholinoacetamido)-4-phenylbutanamido)-pentanamide]
- Improvement in potency as compared to Cfz ([4]; Cfz-resistant RPMI8226 cells, Figure 7): almost three-fold improvement in potency
- IC50 against CT-L (β5/β5i) activity compared with Cfz [6]: IC50 values similar to that of Cfz
- IC50 against β1i activity compared with Cfz [7]: IC50 values similar to that of Cfz
- Metabolic stability compared with Cfz [9]: more stable than Cfz

SMILES: CC(C)C[C@@H](C=O)NC(=O)[C@H](CC(C)C)NC(=O)[C@H](CC(C)C)NC(=O)OCc1ccccc1 [MG-132] (Cbz-Leu-Leu-Leu-aldehyde)
- Cytotoxicity in H727 cells compared with H23 cells [5, 10]: comparable cytotoxicity in H727 and H23 cells

SMILES: CC(=O)N[C@@H](CSC(=O)[C@]1([C@@H](O)C(C)C)NC(=O)[C@H](C)[C@@H]1O)C(=O)O [lactacystin]
- Cytotoxicity in H727 cells compared with H23 cells [5, 10]: not as effective in H727 cells as in H23 cells
